Measurements taken from paper PMC6997517 (EBioMedicine, 2020).

Tests used:
HEK-Blue™ hTLR4 cells = assay: MTT cell viability, HEK-Blue hTLR4 cells; format: cell-based, human; conditions: n ≥ 3
Procedure, shortened: (§1)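 MTT colourimetric viability assay. HEK-Blue hTLR4 cells (high-glucose DMEM, 10% FBS, normocin) seeded at 5 × 10^4/well. RAW264.7 cells seeded at 2 × 10^5/well. Both grown overnight before exposure to test compound.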

[1] = tested on: TLR4 (HEK-Blue™ hTLR4 cells); assay: SEAP activity assay; format: cell-based, human; conditions: LPS-stimulated; absorbance at 620 nm; n ≥ 3
Procedure, shortened: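 Seeded at 2 × 10^5/well (24-well) and grown overnight, then treated with a range of test-compound concentrations with or without LPS. Supernatants heat-treated at 65 °C for 10 min. SEAP (NF-κB reporter) detected with HEK-Blue detection medium.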

RAW264.7 cells = assay: MTT cell viability, RAW264.7 cells; format: cell-based, murine; conditions: 50 μM
Procedure, shortened: as §1

TLR4 [2] = assay: Cytokine ELISA, LPS-stimulated RAW264.7 cells; format: cell-based, murine; conditions: n ≥ 3
Procedure, shortened: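 Murine macrophages seeded at 2 × 10^5/well (96-well) or 5 × 10^5/well (24-well) and grown overnight, then treated with test compound and LPS. After 24 h treatment, secreted IFN-β was measured by pre-coated mouse IFN-β ELISA. Mouse IL-6 and mouse TNF-α were measured by ELISA kits.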

TLR4 [3] = assay: Western blot, LPS-stimulated RAW264.7 cells; format: cell-based, murine
Procedure, shortened: (§2)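 Total protein extracted with M-PER reagent and quantified by BCA. Membranes incubated with primary antibodies overnight at 4 °C, washed in PBS/0·1% Tween 20, then HRP-conjugated secondary (1:1000) for 2 h. Bands detected by enhanced chemiluminescence, with β-actin as loading reference.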

[4] = tested on: TLR4-mediated NLRP3 inflammasome; assay: NLRP3 inflammasome activation, IL-1β secretion, LPS-primed THP-1 cells; format: cell-based, human; conditions: THP-1 primed with LPS, activated with Nigericin; n ≥ 3
[5] = tested on: TNFR-mediated NLRP3 inflammasome; assay: NLRP3 inflammasome activation, IL-1β secretion, TNF-α-primed THP-1 cells; format: cell-based; conditions: THP-1 primed with recombinant human TNF-α, activated with Nigericin
TLR4 [6] = assay: NO secretion assay, LPS-stimulated RAW264.7 cells; format: cell-based, murine; conditions: absorbance at 550 nm
Procedure, shortened: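 RAW264.7 cells seeded at 2 × 10^5/well in 96-well format and grown overnight. After treatment with test compound and LPS, nitric oxide in the culture medium was quantified with a colourimetric NO detection kit.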

TLR4 [7] = assay: Intracellular NO and ROS; format: cell-based, murine; conditions: LPS, 50 μM TIP3
Procedure, shortened: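 RAW264.7 cells seeded at 1 × 10^6 per 6 cm dish and grown overnight. Stimulated with LPS and treated with test compound. Intracellular NO stained with DAF-FM and ROS with DCF-DA. Cellular fluorescence quantified by flow cytometry.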

TLR2/6 = assay: TNF-α secretion, FSL-1-stimulated RAW264.7 cells; format: cell-based, murine; conditions: TIP3 at 50 μM
Procedure, shortened: (§3)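 RAW264.7 cells seeded at 2 × 10^5/well (96-well) or 5 × 10^5/well (24-well), grown overnight, then treated with test compound. Stimulus: poly(I:C), CpG-ODN (15), FSL-1 (16) or R848 (17). Supernatant cytokines read after 24 h by mouse ELISA kits (IFN-β, IL-6, TNF-α). Cells kept at 37 °C, 5% CO2.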

TLR9 = assay: TNF-α secretion, CpG-ODN-stimulated RAW264.7 cells; format: cell-based, murine; conditions: TIP3 at 50 μM
Procedure, shortened: as §3

TLR4 [8] = assay: Western blot, LPS-stimulated hPBMCs; format: cell-based, human
Procedure, shortened: as §2

TLR4 [9] = assay: Cytokine ELISA, LPS-stimulated mBMDMs; format: cell-based, mouse; conditions: TIP3 1 h, then LPS 24 h
Procedure, shortened: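 Bone marrow flushed from femurs and tibiae of 6–7-week-old C57BL/6J mice, then differentiated with M-CSF (25 ng/ml) for 3–4 days. Cells harvested with trypsin-EDTA and replated; experiments run after 24 h. Cells pretreated with test compound for 1 h, then co-treated with LPS for 24 h. Secreted IL-6 and TNF-α measured by mouse ELISA kits.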

TLR3 = assay: Cytokine ELISA, poly; format: cell-based, mouse; conditions: mBMDMs, poly(I:C)
Procedure, shortened: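 Bone marrow flushed from femurs and tibiae of C57BL/6J mice (6–7 weeks). Cultured in DMEM/10% FBS with M-CSF (25 ng/ml) for 3–4 days, detached with trypsin-EDTA, replated, and used 24 h later. Seeded and grown overnight, stimulated with poly(I:C) plus test compound. Secreted IFN-β measured after 24 h by mouse IFN-β ELISA.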

hMNCs = assay: Cell viability, hMNCs; format: cell-based, human
[10] = tested on: mice with IMQ-induced psoriasis-like disease; assay: Histology and immunohistochemistry of back skin, psoriasis model; format: in vivo, mouse (C57BL/6)
Procedure, shortened: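 Back-skin lesions from imiquimod-treated C57BL/6 mice fixed in 4% paraformaldehyde, paraffin-embedded and sectioned at 7 μm. H&E staining used for epidermal/dermal thickness, measured by microscopy. Immunohistochemistry done with HRP/DAB detection using primary antibodies to CD68, CD4 and IL-17.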

[11] = TIP3 10 and 50 nmol/g, H&E, five skin samples per group

DYDVCVCH [TIP3]
cell viability / cytotoxicity (HEK-Blue™ hTLR4 cells; 12·5 to 50 μM): did not show any significant cytotoxicity
cell viability / cytotoxicity (HEK-Blue™ hTLR4 cells; high concentration, 100 μM): slight cytotoxicity
inhibition of LPS-induced SEAP activity (NF-κB) [1]: hampered the LPS-induced SEAP activity in a dose-dependent manner
cell viability / toxicity (RAW264.7 cells): did not have any toxic effects
LPS-induced IFN-α secretion (TLR4 [2]): significantly prevented in vitro production of proinflammatory cytokines (TNF-α and IL-6) and IFN-α and -β in a dose-dependent manner
LPS-induced IFN-β secretion (TLR4 [2]): significantly prevented in vitro production of proinflammatory cytokines (TNF-α and IL-6) and IFN-α and -β in a dose-dependent manner
LPS-induced IL-6 secretion (TLR4 [2]): significantly prevented in vitro production of proinflammatory cytokines (TNF-α and IL-6) and IFN-α and -β in a dose-dependent manner
LPS-induced TNF-α secretion (TLR4 [2]): significantly prevented in vitro production of proinflammatory cytokines (TNF-α and IL-6) and IFN-α and -β in a dose-dependent manner
ATF3 expression (TLR4 [3]): hindered the LPS-induced expression of activating transcription factor 3 (ATF3)
COX2 expression (TLR4 [3]): represses the LPS-induced extracellular secretion of NO and the expression of iNOS and COX2 in a dose-dependent manner
Iκ-Bα degradation (TLR4 [3]): inhibiting Iκ-Bα degradation
iNOS expression (TLR4 [3]): represses the LPS-induced extracellular secretion of NO and the expression of iNOS and COX2 in a dose-dependent manner
phosphorylation of ERK (TLR4 [3]): inhibiting the phosphorylation of c-Jun N-terminal kinase (JNK), p38 MAPK, extracellular signal–regulated kinase (ERK)
phosphorylation of IRF3 (p-IRF3) (TLR4 [3]): inhibiting Iκ-Bα degradation, and phosphorylation of the p65 subunit of NF-κB, and IRF3
phosphorylation of JNK (TLR4 [3]): inhibiting the phosphorylation of c-Jun N-terminal kinase (JNK)
phosphorylation of p38 (TLR4 [3]): inhibiting the phosphorylation of c-Jun N-terminal kinase (JNK), p38 MAPK
phosphorylation of p65 subunit of NF-κB (p-p65) (TLR4 [3]): inhibiting Iκ-Bα degradation, and phosphorylation of the p65 subunit of NF-κB
IL-1β secretion [4]: dose-dependently inhibits IL-1β secretion in LPS-primed cells
IL-1β secretion [5]: not in the TNF-α-primed cells
LPS-induced extracellular NO secretion (TLR4 [6]): represses the LPS-induced extracellular secretion of NO
intracellular NO (TLR4 [7]; DAF-FM): significantly inhibited
intracellular ROS (TLR4 [7]; DCF-DA): significantly inhibited
TNF-α secretion mediated by TLR2/6 (TLR2/6): somewhat weak inhibition
TNF-α secretion mediated by TLR9 (TLR9): somewhat weak inhibition
activation of ATF3 (TLR4 [8]): hindered the activation of NF-κB and ATF3
activation of NF-κB (TLR4 [8]): hindered the activation of NF-κB
phosphorylation of ERK (TLR4 [8]): inhibited the phosphorylation of MAPKs, including ERK, JNK, and p38
phosphorylation of IRF3 (TLR4 [8]): hindered the activation of NF-κB and ATF3 and the phosphorylation of IRF3
phosphorylation of JNK (TLR4 [8]): inhibited the phosphorylation of MAPKs, including ERK, JNK, and p38
phosphorylation of p38 (TLR4 [8]): inhibited the phosphorylation of MAPKs, including ERK, JNK, and p38
TLR4-mediated IL-6 secretion (TLR4 [9]): suppressed the TLR4-mediated secretion of IL-6
TLR4-mediated TNF-α secretion (TLR4 [9]): suppressed the TLR4-mediated secretion of IL-6 and TNF-α
TLR3-mediated IFN-β secretion (TLR3): suppressed
cell viability (hMNCs): substantial reproducible outcomes were observed in terms of cell viability
thickness of the dermis [10, 11]: noticeably attenuated thickness of the epidermis (yellow arrowheads) and dermis
thickness of the epidermis [10, 11]: noticeably attenuated thickness of the epidermis
overexpression of CD4 in skin ([10]; immunohistochemistry): effectively attenuated the overexpression of CD68, CD4
overexpression of CD68 in skin ([10]; immunohistochemistry): effectively attenuated the overexpression of CD68
overexpression of IL-17 in skin ([10]; immunohistochemistry): effectively attenuated the overexpression of CD68, CD4, and IL-17
